Calls of active or inactive are those of the source. No cut-off for these calls is given here.
Key:
[1] = system: Pseudomonas aeruginosa; experiment: Antibacterial activity against […] Pseudomonas aeruginosa ATCC 27853 at 100 ug/disk by standard disk assay; assay type: functional; conditions: read-out: IZ
Summary of the method: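 Disk diffusion on agar; compounds loaded onto 6 mm paper disks at 100 µg/disk and placed on the plate surface. Plates incubated at 37 °C for 24 h, then zone of inhibition recorded in mm. Ciprofloxacin at 100 µg/disk served as reference.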

[2] = system: Streptococcus mutans; experiment: Antibacterial activity against Streptococcus mutans ATCC 25175 at 100 ug/disk by standard disk assay; assay type: functional, organism-based
Summary of the method: (§1)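 Test compound loaded onto 6 mm paper disks at 100 µg/disk and laid on the agar surface. Plates incubated at 37 °C for 24 h, then scored for a zone of inhibition.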

[3] = system: Micrococcus luteus; experiment: Antibacterial activity against Sarcina lutea CMCC B28001 at 100 ug/disk by standard disk assay; assay type: functional, organism-based; summary of the method: as §1
[4] = system: Staphylococcus aureus; experiment: Antibacterial activity against Staphylococcus aureus ATCC 6538 at 100 ug/disk by standard disk assay; assay type: functional, organism-based; summary of the method: as §1
[5] = system: Enterococcus faecalis; experiment: Antibacterial activity against Enterococcus faecalis ATCC 19433 at 100 ug/disk by standard disk assay; assay type: functional, organism-based; summary of the method: as §1
[6] = system: Geotrichum candidum; experiment: Antifungal activity against Geotrichum candidum AS2.498 at 100 ug/disk by standard disk assay; assay type: functional, organism-based
Summary of the method: (§2)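 Paper disks (6 mm diameter) carrying 100 µg of test compound placed on the agar surface. Plates kept at 25 °C for 48 h and checked for a zone of inhibition.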

[7] = system: Aspergillus fumigatus; experiment: Antifungal activity against Aspergillus fumigatus ATCC 10894 at 100 ug/disk by standard disk assay; assay type: functional, organism-based; summary of the method: as §2
[8] = system: Candida albicans; experiment: Antifungal activity against Candida albicans ATCC 10231 at 100 ug/disk by standard disk assay; assay type: functional, organism-based; summary of the method: as §2
[9] = system: Lactococcus lactis; experiment: Antibacterial activity against Lactococcus lactis PCM 2379 at 100 ug/disk by standard disk assay; assay type: functional; conditions: read-out: IZ; summary of the method: as §1

**Q.** O=C(O)c1cn(C2CC2)c2cc(N3CCNCC3)c(F)cc2c1=O [CIPROFLOXACIN] was tested. Which zone of inhibition at 100 µg/disc [1] did it give?
**A.** 22 mm

**Q.** What does the source list for O[C@@H]1C=C[C@H](O)[C@@H]2[C@@H]1C1(C=C[C@@H]2O)Oc2cccc3cccc(c23)O1 [DECASPIRONE F]?
**A.** Activity [2]: inactive; Activity [3]: inactive; Activity [4]: inactive; Activity [5]: inactive; zone of inhibition at 100 µg/disc [1]: 8 mm; Activity [6]: inactive; Activity [7]: inactive; Activity [8]: inactive

**Q.** What does the source list for O=C1CC[C@@H](O)[C@@H]2[C@@H]1[C@@H](O)C=CC21Oc2cccc3cccc(c23)O1 [DECASPIRONE G]?
**A.** Activity [2]: inactive; Activity [3]: inactive; Activity [4]: inactive; Activity [5]: inactive; zone of inhibition at 100 µg/disc [1]: 8 mm; Activity [6]: inactive; Activity [7]: inactive; Activity [8]: inactive; zone of inhibition at 100 µg/disc [9]: 12 mm

**Q.** Which results are given for O[C@H]1[C@@H]2[C@H]([C@@H](O)C=CC23Oc2cccc4cccc(c24)O3)[C@@H](O)C[C@@H]1O [DECASPIRONE H]?
**A.** Activity [2]: inactive; Activity [3]: inactive; Activity [4]: inactive; Activity [5]: inactive; zone of inhibition at 100 µg/disc [1]: 8 mm; Activity [6]: inactive; Activity [7]: inactive; Activity [8]: inactive

**Q.** Which results are given for O=C1CCC(O)c2c(Oc3cccc4cccc(O)c34)cccc21 (centres undefined) [DECASPIRONE I]?
**A.** Activity [2]: inactive; Activity [3]: inactive; Activity [4]: inactive; Activity [5]: inactive; zone of inhibition at 100 µg/disc [1]: 8 mm; Activity [6]: inactive; Activity [7]: inactive; Activity [8]: inactive
